According to ChEMBL document CHEMBL3526081 (Drug Metab Dispos, 2011):

Experiments:
Liver microsome [1] = assay: Ratio of Vmax/Km in human liver microsomes assessed as 1alpha-hydroxylcinobufagin formation at 100 uM […] by UFLC-ESI-MS analysis; type: ADME; details: 0.5 h
Liver microsome [2] = assay: Drug metabolism in beagle dog liver microsomes assessed as 1alpha-hydroxylcinobufagin formation at 100 uM at 37 degC after 30 mins by UFLC-ESI-MS analysis in presence of 10 uM furafylline CYP1A2 inhibitor; type: ADME, Canis lupus familiaris; details: 0.5 h
Outline: (§1)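 Chemical inhibition: selective P450 inhibitors (furafylline, sulfaphenazole, ketoconazole) added to liver microsome incubations in 100 mM potassium phosphate pH 7.4 with NADPH-generating system at 37°C. Hydroxylated metabolite formation quantified by UFLC at 294 nm against standards. Mean ± S.D. of three experiments in duplicate.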

Liver microsome [3] = assay: Ratio of Vmax/Km in human liver microsomes assessed as 5beta-hydroxylcinobufaginn formation at 100 uM at 37 degC […] by UFLC-ESI-MS analysis; type: ADME; details: 0.5 h
[4] = Ratio of Vmax/Km in Colony-bred Chinese Bama minipig liver microsomes assessed as 1alpha-hydroxylcinobufagin formation at 100 uM […] by UFLC-ESI-MS analysis; type: ADME, Sus scrofa; details: pig, 0.5 h
[5] = Drug metabolism in cynomolgus monkey liver microsomes assessed as 1alpha-hydroxylcinobufagin formation at 100 uM at 37 degC after 30 mins by UFLC-ESI-MS analysis in presence of 10 uM furafylline CYP1A2 inhibitor; type: ADME, Macaca fascicularis; details: 0.5 h; outline: as §1
Liver microsome [6] = assay: Drug metabolism in human liver microsomes assessed as 1alpha-hydroxylcinobufagin formation at 100 uM at 37 degC after 30 mins […] in presence of 50 uM triethylenethiophosphoramide CYP2B6 inhibitor; type: ADME; details: 0.5 h
Liver microsome [7] = assay: Drug metabolism in human liver microsomes assessed as 5beta-hydroxylcinobufagin formation at 100 uM at 37 degC after 30 mins by UFLC-ESI-MS analysis in presence of NADPH-generating system; type: ADME; details: 0.5 h
Outline: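 CB (100 µM; acetonitrile ≤1% final) was incubated with pooled HLM (0.3 mg/ml) plus NADPH-generating system (1 mM NADP+, 10 mM glucose 6-phosphate, 1 unit/ml G6PDH, 4 mM MgCl2) in pH 7.4 phosphate buffer at 37°C for 30 min. Products were identified by UFLC-ESI-MS and quantified by UFLC-DAD at 294 nm.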

[8] = Drug metabolism in cynomolgus monkey liver microsomes assessed as 5beta-hydroxylcinobufaginn formation at 100 uM […] by UFLC-ESI-MS analysis; type: ADME, Macaca fascicularis; details: 0.5 h, read-out: Km(app)
[9] = Drug metabolism in Colony-bred Chinese Bama minipig liver microsomes assessed as 5beta-hydroxylcinobufagin formation at 100 uM at 37 degC after 30 mins by UFLC-ESI-MS analysis in presence of NADPH-generating system; type: ADME, Sus scrofa; details: pig, 0.5 h
Outline: (§2)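 Liver microsomes (0.3 mg protein/ml) incubated with 100 µM substrate at 37°C for 30 min, in 100 mM potassium phosphate pH 7.4 with NADPH-generating system (1 mM NADP+, 10 mM glucose 6-phosphate, 1 unit/ml G6PDH, 4 mM MgCl2). Acetonitrile ≤1% final. Stopped with ice-cold acetonitrile and centrifuged. Metabolites identified by UFLC-ESI-MS and quantified by UFLC-DAD at 294 nm against authentic standard curves.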

Liver microsome [10] = assay: Drug metabolism in beagle dog liver microsomes assessed as 1alpha-hydroxylcinobufagin formation at 100 uM at 37 degC after 30 mins by UFLC-ESI-MS analysis in presence of 1 uM ketoconazole CYP3A4 inhibitor; type: ADME, Canis lupus familiaris; details: 0.5 h; outline: as §1
[11] = Ratio of Vmax/Km in cynomolgus monkey liver microsomes assessed as 1alpha-hydroxylcinobufagin formation at 100 uM […] by UFLC-ESI-MS analysis; type: ADME, Macaca fascicularis; details: 0.5 h
[12] = Drug metabolism in Swiss-Hauschka (ICR) mouse liver microsomes assessed as 1alpha-hydroxylcinobufagin formation at 100 uM at 37 degC after 30 mins by UFLC-ESI-MS analysis in presence of NADPH-generating system; type: ADME; details: 0.5 h; outline: as §2
[13] = Drug metabolism in Swiss-Hauschka (ICR) mouse liver microsomes assessed as 1alpha-hydroxylcinobufagin formation at 100 uM at 37 degC after 30 mins by UFLC-ESI-MS analysis in presence of 10 uM furafylline CYP1A2 inhibitor; type: ADME; details: 0.5 h; outline: as §1
[14] = Ratio of Vmax/Km in cynomolgus monkey liver microsomes assessed as 5beta-hydroxylcinobufaginn formation at 100 uM […] by UFLC-ESI-MS analysis; type: ADME, Macaca fascicularis; details: 0.5 h
Liver microsome [15] = assay: Drug metabolism in human liver microsomes assessed as 5beta-hydroxylcinobufagin formation at 100 uM at 37 degC after 30 mins […] in presence of 10 uM sulfaphenazole CYP2C9 inhibitor; type: ADME; details: 0.5 h
Liver microsome [16] = assay: Drug metabolism in human liver microsomes assessed as 1alpha-hydroxylcinobufagin formation at 100 uM at 37 degC after 30 mins by UFLC-ESI-MS analysis in presence of 50 uM clomethiazole CYP2E1 inhibitor; type: ADME; details: 0.5 h
Outline: (§3)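 Pooled human liver microsomes (10 donors, both sexes) in 100 mM potassium phosphate pH 7.4 were incubated with CB and a selective P450 inhibitor. Reaction was started with NADPH-generating system after 3 min preincubation at 37°C and stopped with ice-cold acetonitrile. Hydroxylated products were quantified by UFLC-DAD at 294 nm; three experiments in duplicate.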

Liver microsome [17] = assay: Drug metabolism in human liver microsomes assessed as 5beta-hydroxylcinobufagin formation at 100 uM at 37 degC after 30 mins […] in presence of 50 uM triethylenethiophosphoramide CYP2B6 inhibitor; type: ADME; details: 0.5 h
Liver microsome [18] = assay: Drug metabolism in human liver microsomes assessed as 1alpha-hydroxylcinobufagin formation at 100 uM at 37 degC after 30 mins by UFLC-ESI-MS analysis in presence of 10 uM quinidine CYP2D6 inhibitor; type: ADME; details: 0.5 h; outline: as §3
Liver microsome [19] = assay: Drug metabolism in human liver microsomes assessed as 5beta-hydroxylcinobufaginn formation at 100 uM […] by UFLC-ESI-MS analysis; type: ADME; details: 0.5 h, read-out: Km(app)
Liver microsome [20] = assay: Drug metabolism in human liver microsomes assessed as 5beta-hydroxylcinobufagin formation at 100 uM at 37 degC after 30 mins by UFLC-ESI-MS analysis in presence of 10 uM furafylline CYP1A2 inhibitor; type: ADME; details: 0.5 h; outline: as §3
[21] = Drug metabolism in cynomolgus monkey liver microsomes assessed as 1alpha-hydroxylcinobufagin formation per mg of protein at 100 uM at 37 degC after 30 mins by UFLC-ESI-MS analysis; type: ADME, Macaca fascicularis; details: 0.5 h; outline: as §2
[22] = Drug metabolism in Colony-bred Chinese Bama minipig liver microsomes assessed as 1alpha-hydroxylcinobufagin formation at 100 uM at 37 degC after 30 mins by UFLC-ESI-MS analysis; type: ADME, Sus scrofa; details: pig, 0.5 h, read-out: Km(app); outline: as §2
Liver = assay: Ratio of Vmax/Km in Swiss-Hauschka (ICR) mouse liver microsomes assessed as 5beta-hydroxylcinobufaginn formation at 100 uM […] by UFLC-ESI-MS analysis; type: ADME; details: 0.5 h
Liver microsome [23] = assay: Ratio of Vmax/Km in beagle dog liver microsomes assessed as 1alpha-hydroxylcinobufagin formation at 100 uM […] by UFLC-ESI-MS analysis; type: ADME, Canis lupus familiaris; details: 0.5 h
[24] = Drug metabolism in Colony-bred Chinese Bama minipig liver microsomes assessed as 1alpha-hydroxylcinobufagin formation at 100 uM at 37 degC after 30 mins by UFLC-ESI-MS analysis in presence of 10 uM sulfaphenazole CYP2C9 inhibitor; type: ADME, Sus scrofa; details: pig, 0.5 h; outline: as §1

SMILES: CC(=O)O[C@H]1[C@H]2O[C@]23[C@@H]2CC[C@@H]4C[C@@H](O)CC[C@]4(C)[C@H]2CC[C@]3(C)[C@H]1c1ccc(=O)oc1 [CINOBUFAGIN]
- Vmax/Km (Liver microsome [1]): 47.2 µL/min/mg
- Drug metabolism (Liver microsome [2]): metabolite_detected
- Vmax/Km (Liver microsome [3]): 57.4 µL/min/mg
- Vmax/Km [4]: 14.5 µL/min/mg
- Drug metabolism [5]: metabolite_detected
- Drug metabolism (Liver microsome [6]): metabolite_detected
- Drug metabolism (Liver microsome [7]): metabolite_detected
- Km [8]: 8.5 µM
- Drug metabolism [9]: metabolite_detected
- Drug metabolism (Liver microsome [10]): metabolite_not_detected
- Vmax/Km [11]: 62 µL/min/mg
- Drug metabolism [12]: metabolite_detected
- Drug metabolism [13]: metabolite_detected
- Vmax/Km [14]: 216.5 µL/min/mg
- Drug metabolism (Liver microsome [15]): metabolite_detected
- Drug metabolism (Liver microsome [16]): metabolite_detected
- Drug metabolism (Liver microsome [17]): metabolite_detected
- Drug metabolism (Liver microsome [18]): metabolite_detected
- Km (Liver microsome [19]): 20.4 µM
- Drug metabolism (Liver microsome [20]): metabolite_detected
- Vmax [21]: 2.12 nmol/min/mg
- Km [22]: 17.2 µM
- Vmax/Km (Liver): 644.6 µL/min/mg
- Vmax/Km (Liver microsome [23]): 387.9 µL/min/mg
- Drug metabolism [24]: metabolite_detected
